# Rows were chosen to be rich in hits. Some 1.5% of all compounds tested hit in one or more screens of this group.
# proCasp3 act: activators of human procaspase-3 | P42574 | recombinant procaspase-3 D3A, Ac-DEVD-pNA absorbance 405 nm | activation, % at 8.5 µM | 330,000 tested, 0.11% active;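 active = activation above the mean of all tested compounds plus 3 SD, cut at about 21% in these data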;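 note: 0% = DMSO alone and 100% = DMSO wells spiked with extra 5 µM PC-3 D3A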
#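 material = Procaspase-3 D3A mutant | probe or stimulus = Ac-DEVD-pNA | compound = single dose, 8.5 µM nominal compound, 0.8% DMSO | timing = 1 h preincubation, 2 h reaction | measured by = 405 nm absorbance of p-nitroaniline, reads at 0 and 120 min | benchmarks = DMSO-only low control, 5 µM PC-3 D3A high control | repeats = singlicate, each compound tested once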
# MsrA inhibitor: bovine MsrA inhibition; purified bovine MsrA, absorbance read-out; AID 651718; 360,000 tested, 0.75% active; inhibition, % at 15.5 µM; in the data active = inhibition above about 4.5%;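 note: 0% = vehicle wells with enzyme and 100% = reference inhibitor wells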
# proCasp7 act: counter-screen: procaspase-7 (human) activation; recombinant procaspase-7, Ac-DEVD-pNA absorbance 405 nm; D23A/D198A/D206A triple mutant, cannot self-cleave; scale: DMSO 0, 5 µM enzyme 100; activation, % at 8.5 µM; 330,000 tested, 0.093% active; P55210; AID 463210;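 active = percent activation above the screen-wide mean plus 3 SD, cut at about 25% in these data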
# Target sequence (P55210 whole entry D23A/D198A/D206A): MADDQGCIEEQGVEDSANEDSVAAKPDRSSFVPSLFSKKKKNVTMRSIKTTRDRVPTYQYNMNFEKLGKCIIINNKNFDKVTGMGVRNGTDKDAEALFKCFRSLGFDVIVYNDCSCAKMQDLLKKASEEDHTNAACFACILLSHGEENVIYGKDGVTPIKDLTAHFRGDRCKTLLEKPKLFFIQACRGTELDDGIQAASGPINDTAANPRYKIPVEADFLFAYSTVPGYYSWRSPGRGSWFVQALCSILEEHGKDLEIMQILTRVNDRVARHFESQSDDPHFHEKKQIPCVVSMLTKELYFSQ
#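 signal = Epi-absorbance of released pNA at 405 nm, two timepoints | assay system = Uncleavable procaspase-7 mutant enzyme | reagent = Ac-DEVD-pNA substrate, 400 µM as added | times = 1 h enzyme–compound preincubation and 2 h substrate reaction, both 25 °C | benchmarks = low DMSO alone, high DMSO plus 5 µM PC-7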
# MsrA act: activators of bovine methionine sulfoxide reductase A; 360,000 tested, 0.3% active; purified bovine MsrA, absorbance read-out; activation, % at 10.6 µM; in the data active = activation above about 7.5%;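 note: 0% = vehicle and 100% = reference activator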
# TbMetRS inhib: Trypanosoma brucei MetRS inhibition | purified T. brucei MetRS, ATP depletion, Kinase-Glo luminescence | inhibition, % at 11.9 µM | 360,000 tested, 0.4% active | AID 624268;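 active = inhibition above a per-plate cutoff of the control wells' mean inhibition plus 3 SD, cut at about 5.5% in these data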;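 note: 0% = DMSO wells median and 100% = median of wells with control inhibitor compound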
#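 Material – parasite MetRS enzyme · Medium – HEPES-MgCl2-KCl buffer plus DTT, spermine, BSA, pyrophosphatase · Reagent – ATP, methionine and E. coli bulk tRNA substrates · Times – 15 min enzyme-compound preincubation, 2 h reaction, 10 min detection, 25 °C · Measured by – luminescence of leftover ATP · Evaluation – percent inhibition relative to median high and low control wells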
# Tb MetRS conf: confirmation of Trypanosoma brucei MetRS inhibitors; shares compounds with TbMetRS inhib; 1,400 tested, 93% active; T. brucei MetRS enzyme, luminescence (ATP depletion); inhibition, % at 11.9 µM; in the data active = inhibition above about 7%
# Jurkat tox: Jurkat T cell cytotoxicity for MetRS hits | shares compounds with TbMetRS inhib | inhibition, % at 8.3 µM | 1,400 tested, 12% active | Jurkat cells viability, ATP luminescence; in the data active = inhibition above about 15%;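 note: 0% = vehicle and 100% = reference inhibitor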
# Tb MetRS inh FP: orthogonal test for Trypanosoma brucei MetRS inhibitors. AID 651607. 1,400 tested, 44% active. purified T. brucei MetRS, fluorescence polarization. inhibition, % at 11.9 µM. shares compounds with TbMetRS inhib; in the data active = inhibition above about 17%;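 note: 0% = vehicle wells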
# An asterisk follows results filed as active; . = no result shown; ! = not confirmed by another sample.
SMILES,proCasp3 act,MsrA inhibitor,proCasp7 act,MsrA act,TbMetRS inhib,Tb MetRS conf,Jurkat tox,Tb MetRS inh FP
CC(=O)c1c[nH]c(C(=O)NCc2cccc(C(F)(F)F)c2)c1,10,-1,7,-3,92*,94*,0,78*
Cc1ccc2[nH]c(=O)c(CN(CC3CCCO3)C(=S)Nc3ccccc3)cc2c1 (centres undefined),3,0,10,-7,6.1*,48*,6,27*
Nc1ccn([C@@H]2O[C@H](C(=O)N[C@H](Cc3ccccc3)C(=O)N3CCC(F)(F)CC3)[C@@H](O)[C@H]2O)c(=O)n1,.,-1,.,.,.,.,.,.
O=C(N/N=C/c1ccccc1)c1cc(=O)[nH]c2ccccc12,-4,1,-1,-11,0,.,.,.
COc1ccc(/C=N/n2c(=O)[nH]c3c([nH]c4ccc(Br)cc43)c2=O)cc1CN1CCOCC1,12,0,-2,0,6.2*,14*,11,9
Cc1ccc2nc(-c3ccc(SCC(=O)Nc4ccc5c(c4)OCCO5)nc3)[nH]c2c1,7,2,-2,0,7.4*,8.6*,14,18*
COC(=O)c1cc2c(c3c4cc(F)ccc4n(S(=O)(=O)c4ccc(C)cc4)c13)C(=O)N(C)C2,.,1,.,.,.,.,.,.
CCOC(=O)c1ccc(NC(=O)Cn2nnc3ccccc32)cc1,4,0,3,-3,-1,.,.,.
CCCN1CN(Cc2ccco2)c2nc3ccccc3n2C1,2,1,4,2,20*,17*,9,11
CN(C)c1ccc(C(=O)OCC(=O)N2CCCCCC2)cc1,4,3,8,-5,-1,.,.,.
c1ccc2[nH]c(NCc3ccc4c(c3)OCO4)nc2c1,0,0,0,-4,18*,30*,3,14
COc1cccc(Nc2nc3ccccc3c(=O)[nH]2)c1,0,1,8,-3,8.6*,18*,0,6
O=S1(=O)N[C@@H](Cc2ccccc2)COc2cccc(NCCO)c21,.,1,.,.,.,.,.,.
COc1ccccc1NS(=O)(=O)c1cc(NC(=O)Nc2ccccc2)ccc1N1CCCCC1,-7,-1,1,-6,6.2*,11*,-1,17*
COC(=O)[C@]12C[C@H](CC(=O)NCCCN3CCCC3=O)C(=O)N(Cc3ccccc3)C1=C[C@H](C1CCCC1)O[C@@H]2C,.,0,.,.,.,.,.,.
Cn1c(C(=O)N2CCOCC2)cc2c(=O)n3ccccc3nc21,1,3,-4,-3,0,.,.,.
COCC(=O)N(Cc1cc2cc(C)ccc2[nH]c1=O)c1cccc(C)c1C,4,1,-3,-2,5.6*,12*,-2,-1
COCCNC(=O)CSc1ccc(-c2nc3ccccc3[nH]2)cn1,12,3,1,-4,11*,19*,2,0
Cn1nc(C(F)(F)F)c(-c2ccc(F)cc2)c1NC(=O)Nc1ccc(F)cc1,-6,0,1,-10,9.4*,21*,6,14
COC(=O)C1=C(C)N(Cc2cccc(C(F)(F)F)c2)C(=NCc2cc(OC)c(OC)c(OC)c2)NC1CCc1ccccc1 (centres undefined),.,-1,.,.,.,.,.,.
NC(=NCCCCCCN=C(N)/N=C(\N)Nc1ccc(Cl)cc1)/N=C(\N)Nc1ccc(Cl)cc1,-4,-1,4,-1,45*!,53*,31*,51*
O=C1Cn2nnc(-c3ccccc3)c2C2c3cc(Br)ccc3CCN12 (centres undefined),.,-3,.,.,.,.,.,.
COCCOC(=O)C1=C(C)NC(C)=C(C(=O)OCCOC)C1/C=C/c1ccccc1OC,-14,0,4,-2,1,.,.,.
CCCCc1c(-c2cccc(Br)c2)ncn1CCc1ccccc1OC,.,1,.,1,0,.,.,.
O=C(NNC(=O)c1ccccc1Cl)c1ccc(-n2cncn2)c([N+](=O)[O-])c1,2,1,-2,-4,7.8*,33*,5,12
COC(=O)C1=C(C)N(Cc2ccc(C(F)(F)F)cc2)C(=NCc2ccc(C(F)(F)F)cc2)NC1c1ccccc1 (centres undefined),.,-3,.,.,.,.,.,.
CCCCCCCCN1C(=O)[C@@H](CC(=O)NCc2ccc(C)o2)C[C@@]2(C(=O)OC)C1=C[C@H](C1CCCC1)O[C@@H]2C,.,0,.,.,.,.,.,.

# Compound activity as filed in PubChem.
